In ChEMBL document CHEMBL4325910, “Design and synthesis of rosiglitazone-ferulic acid-nitric oxide donor trihybrids for improving glucose tolerance” (Eur J Med Chem, 2019):
Active and inactive are the calls of the source. The rule behind the calls is not given here.

These compounds were tested on 3T3-L1 (assay: Induction of insulin-stimulated 2-NBDG uptake in TNF-alpha-induced insulin resistant mouse 3T3L1 cells at 10 uM preincubated for 48 hrs followed by 2-NBDG addition measured after 30 mins in presence of insulin by fluorescence assay). Conditions: not given.
Type: functional, cell-based
Method in brief: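 Day-8 differentiated 3T3-L1 adipocytes received TNF-α (4 ng/mL) daily for 4 days. They were pretreated in triplicate for 48 h (C-PTIO 20 μM where indicated), then given 100 μM 2-NBDG at 37 °C for 30 min in the dark, with or without insulin. After KRP washes, fluorescence was read at Ex/Em 485/515 nm. Three experiments, mean ± SD.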

SMILES | Activity
COC(=O)/C=C/c1ccc(OC(=O)OCN2C(=O)SC(Cc3ccc(OCCN(C)c4ccccn4)cc3)C2=O)c(OC)c1 (centres undefined) | Active
COC(=O)/C=C/c1ccc(O)c(OC)c1 | Active
COc1cc(/C=C/C(=O)OCN2C(=O)SC(Cc3ccc(OCCN(C)c4ccccn4)cc3)C2=O)ccc1OCCCO[N+](=O)[O-] (centres undefined) | inactive
COc1cc(/C=C/C(=O)OCN2C(=O)SC(Cc3ccc(OCCN(C)c4ccccn4)cc3)C2=O)ccc1OCCCCO[N+](=O)[O-] (centres undefined) | inactive
COc1cc(/C=C/C(=O)OCCCCO[N+](=O)[O-])ccc1OC(=O)OCN1C(=O)SC(Cc2ccc(OCCN(C)c3ccccn3)cc2)C1=O (centres undefined) | Active

These compounds were tested on L02 (assay: Inhibition of cellular glucose output in dexamethasone-induced insulin resistant human L02 cells assessed as insulin-stimulated glucose uptake at 10 uM preincubated for 24 hrs followed by insulin stimulation measured after 24 hrs by glucose oxidase method (reference value: 4.5 +/- 0.7%)). Conditions: not given.
Type: functional
Design: scale not given: the % may be the effect or the level left

SMILES | Activity [%]
COc1cc(/C=C/C(=O)OCN2C(=O)SC(Cc3ccc(OCCN(C)c4ccccn4)cc3)C2=O)ccc1OCCCCCO[N+](=O)[O-] (centres undefined) | 7.1
COc1cc(/C=C/C(=O)OCCCCCCO[N+](=O)[O-])ccc1OC(=O)CCC(=O)OCN1C(=O)SC(Cc2ccc(OCCN(C)c3ccccn3)cc2)C1=O (centres undefined) | 6.8
COc1cc(/C=C/C(=O)OCCCCCCO[N+](=O)[O-])ccc1OC(=O)OCN1C(=O)SC(Cc2ccc(OCCN(C)c3ccccn3)cc2)C1=O (centres undefined) | 8
COc1cc(/C=C/C(=O)OCCCCCO[N+](=O)[O-])ccc1OC(=O)OCN1C(=O)SC(Cc2ccc(OCCN(C)c3ccccn3)cc2)C1=O (centres undefined) | 7.1
COc1cc(/C=C/C(=O)OCCCO[N+](=O)[O-])ccc1OC(=O)OCN1C(=O)SC(Cc2ccc(OCCN(C)c3ccccn3)cc2)C1=O (centres undefined) | 9.6
COc1cc(/C=C/C(=O)OCCCO[N+](=O)[O-])ccc1OC(=O)CCC(=O)OCN1C(=O)SC(Cc2ccc(OCCN(C)c3ccccn3)cc2)C1=O (centres undefined) | 10
COc1cc(/C=C/C(=O)OCN2C(=O)SC(Cc3ccc(OCCN(C)c4ccccn4)cc3)C2=O)ccc1OCCCO[N+](=O)[O-] (centres undefined) | 11.5
COc1cc(/C=C/C(=O)OCN2C(=O)SC(Cc3ccc(OCCN(C)c4ccccn4)cc3)C2=O)ccc1OCCCCO[N+](=O)[O-] (centres undefined) | 11.1
COc1cc(/C=C/C(=O)OCN2C(=O)SC(Cc3ccc(OCCN(C)c4ccccn4)cc3)C2=O)ccc1OCCCCCCO[N+](=O)[O-] (centres undefined) | 8.5
COc1cc(/C=C/C(=O)OCCCCO[N+](=O)[O-])ccc1OC(=O)CCC(=O)OCN1C(=O)SC(Cc2ccc(OCCN(C)c3ccccn3)cc2)C1=O (centres undefined) | 7.8
COc1cc(/C=C/C(=O)OCCCCO[N+](=O)[O-])ccc1OC(=O)OCN1C(=O)SC(Cc2ccc(OCCN(C)c3ccccn3)cc2)C1=O (centres undefined) | 12.2
COc1cc(/C=C/C(=O)OCCCCCO[N+](=O)[O-])ccc1OC(=O)CCC(=O)OCN1C(=O)SC(Cc2ccc(OCCN(C)c3ccccn3)cc2)C1=O (centres undefined) | 10.1

These compounds were tested against T1, Aquaporin-2 (Homo sapiens, UniProt P41181) (assay: Induction of membrane translocation of biotinylated human AQP2 expressed in rat IMCD cells at 100 uM after 30 mins by FITC-staining based confocal fluorescence microscopic analysis). Conditions: 0.5 h.
T1 sequence (P41181 whole entry): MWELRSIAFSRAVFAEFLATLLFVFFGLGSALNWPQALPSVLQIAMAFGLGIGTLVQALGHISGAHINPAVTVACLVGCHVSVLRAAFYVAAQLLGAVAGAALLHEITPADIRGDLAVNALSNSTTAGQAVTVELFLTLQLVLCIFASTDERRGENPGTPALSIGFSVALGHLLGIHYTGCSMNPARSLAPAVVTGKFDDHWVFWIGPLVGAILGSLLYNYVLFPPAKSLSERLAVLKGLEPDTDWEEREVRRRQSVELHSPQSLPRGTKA
Type: cell-based
Method in brief: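 Primary SD rat IMCD cells, day 5, were transfected with a human AQP2 plasmid (5 h, serum-free) and cultured 48 h. They were treated for 30 min, with 0.1% DMSO as vehicle and forskolin 100 μM as reference. Cells were fixed in paraformaldehyde, permeabilized with Triton X-100 and quenched with H2O2/methanol. They were stained with FITC-anti-AQP2 and imaged by confocal microscopy.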

Activity | SMILES
Active | C=C[C@@]1(C)CC(=O)[C@]2(O)[C@@]3(C)[C@@H](O)CCC(C)(C)[C@@H]3[C@H](O)[C@H](OC(C)=O)[C@@]2(C)O1 [COLFORSIN]

The compounds below were run against T1, Aquaporin-2 (assay: Induction of membrane translocation of biotinylated human AQP2 expressed in rat IMCD cells at 100 uM after 30 mins by Western blot analysis). Conditions: 0.5 h.
Type: cell-based
Method in brief: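 Human AQP2-transfected primary rat IMCD cells were treated for 30 min. Surface proteins were biotinylated with sulfo-NHS-LC-biotin (3 mg/mL, 60 min, 4 °C), then cells lysed in 1% NP-40 and pulled down overnight on streptavidin beads. Biotinylated and total AQP2 (30 μg/lane) were blotted with anti-AQP2 and quantified by densitometry as the biotinylated/total ratio. Three experiments, mean ± SD.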

Activity | SMILES
Active | C=C[C@@]1(C)CC(=O)[C@]2(O)[C@@]3(C)[C@@H](O)CCC(C)(C)[C@@H]3[C@H](O)[C@H](OC(C)=O)[C@@]2(C)O1 [COLFORSIN]
